Results published in ChEMBL document CHEMBL1148701, “Design and synthesis of a new class of selective integrin alpha5beta1 antagonists” (J Med Chem, 2007).

Experiments:
Integrin alpha-V/beta-3 = Integrin alpha-V/beta-3 (Homo sapiens, UniProt P05106+P06756); test: Inhibition of integrin alpha-V-beta-3 receptor by ELISA; format: protein-complex assay
Procedure, shortened: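 Vitronectin-coated wells (1 µg/mL) were blocked with 3% BSA/PBS-Tween. Soluble αvβ3 (1 µg/mL) was incubated with serially diluted inhibitor for 1 h at RT in Tris/NaCl/MnCl2/BSA buffer. Binding was read with anti-αvβ3 plus anti-mouse-HRP, then TMB, absorbance 450 nm. IC50 was taken at the turning point of the inhibition curve.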

[1] = target: Integrin alpha-IIb/beta-3 (Homo sapiens, UniProt P05106+P08514); test: Inhibition of integrin alpha-2b-beta-3 receptor by ELISA; format: protein-complex assay
Procedure, shortened: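 Solid-phase ELISA. Wells coated with fibrinogen (10 µg/mL) and blocked with 3% BSA in PBS/0.1% Tween 20 for 1 h at RT. Soluble αIIbβ3 (5 µg/mL) was incubated with serially diluted inhibitor in Tris pH 7.6, 150 mM NaCl, 1 mM MnCl2/MgCl2/CaCl2, 1 mg/mL BSA for 1 h at RT. Detection used anti-CD41b then anti-mouse-HRP, TMB, A450. IC50 was taken as the curve turning point.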

Integrin alpha-5/beta-1 [2] = target: T1, Integrin alpha-5/beta-1 (Homo sapiens, UniProt P05556+P08648); test: Inhibition of integrin alpha-5-beta-1 receptor by ELISA; format: protein-complex assay
Procedure, shortened: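 Wells coated overnight at 4°C with fibronectin (0.25 µg/mL) at pH 9.6, then blocked with 3% BSA. Bound integrin was detected with anti-human-Fc-HRP, TMB, A450. IC50 was taken from the curve turning point.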

Integrin alpha-V/beta-5 = Integrin alpha-V/beta-5 (Homo sapiens, UniProt P06756+P18084); test: Inhibition of integrin alpha-V-beta-5 receptor by ELISA; format: protein-complex assay
Procedure, shortened: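 ELISA on vitronectin coating (5 µg/mL). Soluble αvβ5 (1.5 µg/mL) was incubated with serially diluted inhibitor for 1 h at RT in Tris pH 7.6, NaCl, 1 mM each MnCl2/MgCl2/CaCl2, BSA, 0.05% Tween 20. Detection used anti-αvβ5 and anti-mouse-HRP, TMB, A450. IC50 was the inflection point.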

[3] = Inhibition of integrin alpha-3b-beta-1 receptor by ELISA; parameters: species or system Homo sapiens
Procedure, shortened: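 Solid-phase ELISA. Wells coated with laminin (5 µg/mL) and blocked with 3% BSA/PBS-Tween. Soluble α3β1 (2 µg/mL) was incubated with serially diluted inhibitor in Tris pH 7.6, NaCl, 1 mM MnCl2, BSA, 0.05% Tween 20 for 1 h at RT. Detection used polyclonal anti-α3β1 then anti-rabbit-HRP, TMB/H2SO4, absorbance 450 nm. IC50 was taken as the inflection point.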

[4] = Stability in human microsome at 1 uM after 1 hr; format: ADME; conditions: microsomes, read-out: Stability
Procedure, shortened: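 Compound at 1 µM was incubated with human microsomes for 1 h, and the percentage remaining was recorded.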

Homo sapiens [5] = species: Homo sapiens; test: Selectivity for integrin alpha5beta1 over alphaVbeta3 receptor
Homo sapiens [6] = species: Homo sapiens; test: Selectivity for integrin alpha-5-beta-1 over alphaVbeta5 receptor
Homo sapiens [7] = species: Homo sapiens; test: Selectivity for integrin alpha-5-beta-1 over alpha2bbeta3 receptor
Homo sapiens [8] = species: Homo sapiens; test: Selectivity for integrin alpha5beta1 over alpha-3-beta-1 receptor
Integrin alpha-5/beta-1 [9] = target: T1, Integrin alpha-5/beta-1; test: Inhibition of integrin alpha-5-beta-1 receptor expressed in HEK293 cells; format: cell-based
Procedure, shortened: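 HEK293 cells with endogenous α5β1 were tested for adhesion to fibronectin. IC50 was determined.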

Sequence of Integrin alpha-V/beta-3 (P05106 27-788 limits assumed): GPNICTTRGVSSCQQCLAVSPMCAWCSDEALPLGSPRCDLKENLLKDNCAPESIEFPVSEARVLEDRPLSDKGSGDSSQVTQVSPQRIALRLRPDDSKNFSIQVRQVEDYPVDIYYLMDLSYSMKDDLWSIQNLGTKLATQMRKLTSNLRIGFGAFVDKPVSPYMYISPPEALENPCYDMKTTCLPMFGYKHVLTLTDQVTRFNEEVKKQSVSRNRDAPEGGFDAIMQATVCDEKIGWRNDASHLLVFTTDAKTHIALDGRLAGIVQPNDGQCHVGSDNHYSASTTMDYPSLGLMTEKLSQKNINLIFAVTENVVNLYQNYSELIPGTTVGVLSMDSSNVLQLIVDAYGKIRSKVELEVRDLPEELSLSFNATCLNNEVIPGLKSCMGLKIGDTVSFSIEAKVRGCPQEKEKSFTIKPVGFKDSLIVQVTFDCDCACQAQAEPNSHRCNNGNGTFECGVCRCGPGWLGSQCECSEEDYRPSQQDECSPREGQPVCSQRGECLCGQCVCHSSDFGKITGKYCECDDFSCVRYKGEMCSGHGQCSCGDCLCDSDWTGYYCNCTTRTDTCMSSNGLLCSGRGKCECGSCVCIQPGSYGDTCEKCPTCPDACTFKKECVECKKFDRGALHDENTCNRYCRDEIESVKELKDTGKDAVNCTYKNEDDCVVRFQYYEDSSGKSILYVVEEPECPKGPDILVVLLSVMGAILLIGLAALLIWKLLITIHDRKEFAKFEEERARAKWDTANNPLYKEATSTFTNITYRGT
Sequence of Integrin alpha-V/beta-3 (P06756 31-889 limits assumed): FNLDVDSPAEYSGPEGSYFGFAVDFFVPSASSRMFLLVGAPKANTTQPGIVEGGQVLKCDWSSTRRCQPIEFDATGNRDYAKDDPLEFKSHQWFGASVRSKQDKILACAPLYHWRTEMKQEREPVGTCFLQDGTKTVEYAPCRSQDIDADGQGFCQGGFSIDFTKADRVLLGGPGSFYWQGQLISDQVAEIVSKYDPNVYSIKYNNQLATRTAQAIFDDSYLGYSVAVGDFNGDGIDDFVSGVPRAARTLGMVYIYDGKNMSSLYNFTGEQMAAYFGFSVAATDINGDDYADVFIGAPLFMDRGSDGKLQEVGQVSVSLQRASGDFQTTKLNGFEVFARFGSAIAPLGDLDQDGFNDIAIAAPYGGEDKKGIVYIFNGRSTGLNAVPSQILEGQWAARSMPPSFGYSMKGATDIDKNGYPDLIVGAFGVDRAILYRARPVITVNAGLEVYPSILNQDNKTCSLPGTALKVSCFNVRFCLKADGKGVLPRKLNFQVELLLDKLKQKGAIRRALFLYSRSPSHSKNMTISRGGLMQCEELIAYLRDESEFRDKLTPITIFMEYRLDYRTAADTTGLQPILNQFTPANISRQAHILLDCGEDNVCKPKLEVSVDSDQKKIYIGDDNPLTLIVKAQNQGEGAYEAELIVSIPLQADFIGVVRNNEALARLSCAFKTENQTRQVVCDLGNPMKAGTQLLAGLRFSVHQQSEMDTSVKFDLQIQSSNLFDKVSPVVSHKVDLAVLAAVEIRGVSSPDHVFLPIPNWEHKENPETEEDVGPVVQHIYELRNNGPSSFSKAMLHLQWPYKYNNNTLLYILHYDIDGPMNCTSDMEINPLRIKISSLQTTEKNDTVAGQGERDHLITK
Sequence of Integrin alpha-V/beta-3 (P06756 891-1048 limits assumed): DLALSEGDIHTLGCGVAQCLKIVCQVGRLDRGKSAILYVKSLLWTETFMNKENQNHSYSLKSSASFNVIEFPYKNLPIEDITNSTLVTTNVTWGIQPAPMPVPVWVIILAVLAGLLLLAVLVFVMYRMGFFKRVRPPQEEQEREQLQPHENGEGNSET
Sequence of Integrin alpha-IIb/beta-3 (P05106 27-788 limits assumed): as the sequence (P05106 27-788 limits assumed) above
Sequence of Integrin alpha-IIb/beta-3 (P08514 32-887 limits assumed): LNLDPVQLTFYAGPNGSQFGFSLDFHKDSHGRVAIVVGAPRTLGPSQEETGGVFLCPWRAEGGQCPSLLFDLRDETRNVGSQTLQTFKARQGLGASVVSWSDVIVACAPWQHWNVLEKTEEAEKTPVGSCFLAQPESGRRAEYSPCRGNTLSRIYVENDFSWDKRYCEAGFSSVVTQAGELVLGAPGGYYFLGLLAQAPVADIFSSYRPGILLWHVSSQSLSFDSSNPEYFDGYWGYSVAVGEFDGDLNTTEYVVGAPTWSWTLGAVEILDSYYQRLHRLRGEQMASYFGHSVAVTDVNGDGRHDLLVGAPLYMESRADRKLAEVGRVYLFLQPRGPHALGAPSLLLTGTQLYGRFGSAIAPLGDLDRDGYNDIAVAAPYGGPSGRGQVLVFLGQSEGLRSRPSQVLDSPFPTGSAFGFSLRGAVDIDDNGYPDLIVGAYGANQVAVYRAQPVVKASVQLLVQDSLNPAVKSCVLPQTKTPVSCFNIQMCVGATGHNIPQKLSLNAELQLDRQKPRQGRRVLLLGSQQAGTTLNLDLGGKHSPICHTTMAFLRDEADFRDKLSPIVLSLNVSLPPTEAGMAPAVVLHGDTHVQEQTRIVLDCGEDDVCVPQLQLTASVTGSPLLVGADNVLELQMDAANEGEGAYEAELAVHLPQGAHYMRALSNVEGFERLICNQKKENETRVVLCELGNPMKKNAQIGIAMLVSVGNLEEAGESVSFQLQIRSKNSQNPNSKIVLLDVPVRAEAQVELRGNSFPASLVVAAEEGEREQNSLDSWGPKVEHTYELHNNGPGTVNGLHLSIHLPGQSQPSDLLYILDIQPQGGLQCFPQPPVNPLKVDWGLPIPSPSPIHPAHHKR
Sequence of Integrin alpha-IIb/beta-3 (P08514 891-1039 limits assumed): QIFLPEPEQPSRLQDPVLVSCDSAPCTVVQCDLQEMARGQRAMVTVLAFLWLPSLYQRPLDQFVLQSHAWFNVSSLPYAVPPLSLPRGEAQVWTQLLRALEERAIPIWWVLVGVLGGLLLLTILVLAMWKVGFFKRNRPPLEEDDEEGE
Sequence of Integrin alpha-V/beta-5 (P06756 31-889 limits assumed): as the sequence (P06756 31-889 limits assumed) above
Sequence of Integrin alpha-V/beta-5 (P06756 891-1048 limits assumed): as the sequence (P06756 891-1048 limits assumed) above
Sequence of Integrin alpha-V/beta-5 (P18084 24-799 limits assumed): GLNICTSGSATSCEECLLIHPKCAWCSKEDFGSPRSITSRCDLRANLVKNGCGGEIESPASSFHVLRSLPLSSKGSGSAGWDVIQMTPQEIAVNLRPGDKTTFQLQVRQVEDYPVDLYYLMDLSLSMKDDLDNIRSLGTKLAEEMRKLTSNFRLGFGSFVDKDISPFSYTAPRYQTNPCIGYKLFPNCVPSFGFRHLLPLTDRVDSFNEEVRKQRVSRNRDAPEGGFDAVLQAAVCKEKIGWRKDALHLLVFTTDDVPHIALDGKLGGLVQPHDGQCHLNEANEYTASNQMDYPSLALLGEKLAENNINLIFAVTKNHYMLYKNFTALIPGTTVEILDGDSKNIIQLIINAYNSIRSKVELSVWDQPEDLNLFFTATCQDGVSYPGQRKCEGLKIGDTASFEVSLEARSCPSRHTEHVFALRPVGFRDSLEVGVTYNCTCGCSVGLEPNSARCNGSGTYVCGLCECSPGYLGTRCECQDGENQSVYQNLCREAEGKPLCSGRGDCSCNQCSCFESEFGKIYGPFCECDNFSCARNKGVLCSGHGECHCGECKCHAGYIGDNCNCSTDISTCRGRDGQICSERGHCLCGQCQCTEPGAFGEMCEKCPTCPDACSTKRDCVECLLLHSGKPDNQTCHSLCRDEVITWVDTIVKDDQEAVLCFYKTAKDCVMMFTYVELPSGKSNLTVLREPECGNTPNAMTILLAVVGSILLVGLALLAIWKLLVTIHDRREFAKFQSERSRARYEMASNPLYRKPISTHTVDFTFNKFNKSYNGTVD

IC50 (Integrin alpha-V/beta-3) [µM]	IC50 [1] [µM]	IC50 (Integrin alpha-5/beta-1 [2]) [µM]	IC50 (Integrin alpha-V/beta-5) [µM]	IC50 [3] [µM]	SMILES	also measured
3.4	50	0.00054	2.7	20	COc1ccnc(NC[C@@H]2C[C@@H](OCC(=O)NC[C@H](NC(=O)c3c(C)cc(C)cc3C)C(=O)O)CN2C(=O)OCc2ccccc2)c1	–
16	> 50	0.0016	> 50	–	Cc1cc(C)c(C(=O)N[C@@H](CNC(=O)CO[C@@H]2C[C@@H](CNc3ccccn3)N(C(=O)CC(C)(C)C)C2)C(=O)O)c(C)c1	–
0.036	8	0.006	0.245	–	Cc1cc(C)c(S(=O)(=O)N[C@@H](CNC(=O)CO[C@@H]2C[C@@H](CNc3ccccn3)N(C(=O)CC(C)(C)C)C2)C(=O)O)c(C)c1	remaining at 1 h, 1 µM [4]: 70%
0.0063	12	0.086	0.26	–	O=C(CO[C@@H]1C[C@@H](CNc2ccccn2)N(C(=O)OCc2ccccc2)C1)NC[C@H](NS(=O)(=O)c1ccccc1)C(=O)O	–
0.016	–	–	0.33	> 200	Cc1cc(C)c(S(=O)(=O)N[C@@H](CNC(=O)CO[C@@H]2C[C@@H](CNc3ccccn3)N(C(=O)OCc3ccccc3)C2)C(=O)O)c(C)c1	remaining at 1 h, 1 µM [4]: 43%
0.0024	0.0077	0.0011	0.019	–	COc1ccnc(NC[C@@H]2C[C@@H](OCC(=O)NC[C@H](NS(=O)(=O)c3c(C)cc(C)cc3C)C(=O)O)CN2C(=O)OCc2ccccc2)c1	–
0.88	> 50	0.0017	0.55	–	CC1(C(=O)N[C@@H](CNC(=O)CO[C@@H]2C[C@@H](CNc3ccccn3)N(C(=O)OCc3ccccc3)C2)C(=O)O)CCCCC1	–
1.6	> 50	0.0014	2.3	–	CC(C)(C)CC(=O)N1C[C@H](OCC(=O)NC[C@H](NC(=O)C2(C)CCCCC2)C(=O)O)C[C@H]1CNc1ccccn1	–
30	> 50	0.0035	30	36	Cc1cc(C)c(C(=O)N[C@@H](CNC(=O)CO[C@@H]2C[C@@H](CNc3ccccn3)N(C(=O)OCc3ccccc3)C2)C(=O)O)c(C)c1	Selectivity ratio (Homo sapiens [5]): 10000; Selectivity ratio (Homo sapiens [6]): 10000; Selectivity ratio (Homo sapiens [7]): 10000; Selectivity ratio (Homo sapiens [8]): 10000
0.98	> 50	0.00055	4.3	50	COc1ccnc(NC[C@@H]2C[C@@H](OCC(=O)NC[C@H](NC(=O)C3(C)CCCCC3)C(=O)O)CN2C(=O)CC(C)(C)C)c1	–
0.004	11	0.0009	0.029	–	COc1ccnc(NC[C@@H]2C[C@@H](OCC(=O)NC[C@H](NS(=O)(=O)c3c(C)cc(C)cc3C)C(=O)O)CN2C(=O)CC(C)(C)C)c1	–
0.021	–	0.231	–	–	Cc1cc(C)c(S(=O)(=O)N[C@@H](CNC(=O)CO[C@@H]2C[C@@H](CNc3cccc(C)n3)N(C(=O)OCc3ccccc3)C2)C(=O)O)c(C)c1	–
0.009	–	0.015	–	–	COC(=O)N1C[C@H](OCC(=O)NC[C@H](NS(=O)(=O)c2c(C)cc(C)cc2C)C(=O)O)C[C@H]1CNc1ccccn1	–
–	–	0.445	–	–	Cc1cc(C)c(S(=O)(=O)N[C@@H](CNC(=O)CO[C@@H]2C[C@@H](CNc3cc(Cl)ccn3)N(C(=O)OCc3ccccc3)C2)C(=O)O)c(C)c1	–
0.14	–	0.155	–	–	O=C(CO[C@@H]1C[C@@H](CNc2ccccn2)N(C(=O)OCc2ccccc2)C1)NC[C@H](NC(=O)c1ccccc1)C(=O)O	–
3.3	> 50	0.00055	6.8	13	COc1ccnc(NC[C@@H]2C[C@@H](OCC(=O)NC[C@H](NC(=O)c3c(C)cc(C)cc3C)C(=O)O)CN2C(=O)CC(C)(C)C)c1	IC50 (Integrin alpha-5/beta-1 [9]): 0.05 µM
0.038	–	0.025	–	–	Cc1cc(C)c(S(=O)(=O)N[C@@H](CNC(=O)CO[C@@H]2C[C@@H](CNc3ccccn3)N(C(=O)CCc3ccccc3)C2)C(=O)O)c(C)c1	–
0.69	> 50	0.0008	3.1	30	COc1ccnc(NC[C@@H]2C[C@@H](OCC(=O)NC[C@H](NC(=O)C3(C)CCCCC3)C(=O)O)CN2C(=O)OCc2ccccc2)c1	–
–	–	0.286	–	–	Cc1cc(C)c(S(=O)(=O)N[C@@H](CNC(=O)CO[C@H]2CN[C@H](CNc3ccccn3)C2)C(=O)O)c(C)c1	–
–	–	0.67	–	–	Cc1cc(C)c(S(=O)(=O)N[C@@H](CNC(=O)CO[C@@H]2C[C@@H](CNc3ccccn3)N(CCCc3ccccc3)C2)C(=O)O)c(C)c1	–
